{"source": "ChEMBL document CHEMBL4715736", "about": "“Identification of anticancer agents based on the thieno[2,3-b]pyridine and 1H-pyrazole molecular scaffolds” (2016)", "type_in_all_cases": "functional", "key": {"ACHN [1]": {"system": "ACHN", "assay": "Growth inhibition of human ACHN cells assessed as cell growth at 100 uM incubated for 48 hrs by sulforhodamine B assay relative to control", "conditions": "read-out: Activity"}, "OVCAR-3": {"system": "OVCAR-3", "assay": "Growth inhibition of human OVCAR-3 cells incubated for 48 hrs by sulforhodamine B assay", "how_it_was_run": "(§1)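 NCI DTP 60-line human tumour panel. Dose-response curves were run only for ligands active in the initial 10 µM screen. GI50 (concentration giving 50% of maximal inhibition of proliferation) and TGI (concentration giving total growth inhibition) were derived from these curves.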"}, "A498 [2]": {"system": "A498", "assay": "Growth inhibition of human A498 cells incubated for 48 hrs by sulforhodamine B assay", "how_it_was_run": "(§2)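 NCI Developmental Therapeutics Program NCI60 panel. Compounds that were active in the 10 µM one-dose screen went on to dose–response testing. Growth at each concentration is expressed relative to untreated control (100%). GI50 (concentration giving 50% of maximal inhibition of proliferation) and TGI (concentration giving total growth inhibition) were derived from the curves.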"}, "NCI-H226": {"system": "NCI-H226", "assay": "Growth inhibition of human NCI-H226 cells assessed as cell growth at 0.1 uM incubated for 48 hrs by sulforhodamine B assay relative to control", "conditions": "read-out: Activity"}, "SK-MEL-2": {"system": "SK-MEL-2", "assay": "Growth inhibition of human SK-MEL-2 cells assessed as cell growth at 0.1 uM incubated for 48 hrs by sulforhodamine B assay relative to control", "conditions": "read-out: Activity"}, "M14 [3]": {"system": "M14", "assay": "Growth inhibition of human M14 cells incubated for 48 hrs by sulforhodamine B assay", "how_it_was_run": "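NCI60 panel at the NCI Developmental Therapeutics Program. Only compounds active in the 10 µM screen went to dose-response testing. GI50, the concentration giving 50% of maximal inhibition of proliferation, and TGI, the concentration giving total growth inhibition, were derived from the dose-response curves.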"}, "RXF 393": {"system": "RXF 393", "assay": "Growth inhibition of human RXF 393 cells incubated for 48 hrs by sulforhodamine B assay", "how_it_was_run": "as §1"}, "HCT-116": {"system": "HCT-116", "assay": "Growth inhibition of human HCT-116 cells assessed as cell growth at 1 uM incubated for 48 hrs by sulforhodamine B assay relative to control", "conditions": "read-out: Activity"}, "SNB-75": {"system": "SNB-75", "assay": "Growth inhibition of human SNB-75 cells assessed as cell growth at 0.1 uM incubated for 48 hrs by sulforhodamine B assay relative to control", "conditions": "read-out: Activity"}, "HOP-92": {"system": "HOP-92", "assay": "Growth inhibition of human HOP-92 cells assessed as cell growth at 0.1 uM incubated for 48 hrs by sulforhodamine B assay relative to control", "conditions": "read-out: Activity"}, "HT-29": {"system": "HT-29", "assay": "Growth inhibition of human HT-29 cells assessed as cell growth at 0.01 uM incubated for 48 hrs by sulforhodamine B assay relative to control", "conditions": "read-out: Activity"}, "A549": {"system": "A549", "assay": "Growth inhibition of human A549/ATCC cells assessed as cell growth at 1 uM incubated for 48 hrs by sulforhodamine B assay relative to control", "conditions": "read-out: Activity", "how_it_was_run": "as §2"}, "U-251": {"system": "U-251", "assay": "Growth inhibition of human U-251 cells assessed as cell growth at 100 uM incubated for 48 hrs by sulforhodamine B assay relative to control", "conditions": "read-out: Activity"}, "SF-539": {"system": "SF-539", "assay": "Growth inhibition of human SF-539 cells assessed as cell growth at 1 uM incubated for 48 hrs by sulforhodamine B assay relative to control", "conditions": "read-out: Activity"}, "SN12C": {"system": "SN12C", "assay": "Growth inhibition of human SN12C cells assessed as cell growth at 0.1 uM incubated for 48 hrs by sulforhodamine B assay relative to control", "conditions": "read-out: Activity"}, "NCI-H522 [4]": {"system": "NCI-H522", "assay": "Growth inhibition of human NCI-H522 cells assessed as cell growth at 100 uM incubated for 48 hrs by sulforhodamine B assay relative to control", "conditions": "read-out: Activity"}, "RPMI-8226": {"system": "RPMI-8226", "assay": "Growth inhibition of human RPMI-8226 cells assessed as cell growth at 0.01 uM incubated for 48 hrs by sulforhodamine B assay relative to control", "conditions": "read-out: Activity"}, "MCF7": {"system": "MCF7", "assay": "Growth inhibition of human MCF7 cells assessed as cell growth at 100 uM incubated for 48 hrs by sulforhodamine B assay relative to control", "conditions": "read-out: Activity"}, "A498 [5]": {"system": "A498", "assay": "Growth inhibition of human A498 cells assessed as cell growth at 100 uM incubated for 48 hrs by sulforhodamine B assay relative to control", "conditions": "read-out: Activity", "how_it_was_run": "as §2"}, "SF-268": {"system": "SF-268", "assay": "Growth inhibition of human SF-268 cells incubated for 48 hrs by sulforhodamine B assay", "how_it_was_run": "as §1"}, "SK-OV-3 [6]": {"system": "SK-OV-3", "assay": "Growth inhibition of human SK-OV-3 cells assessed as cell growth at 1 uM incubated for 48 hrs by sulforhodamine B assay relative to control", "conditions": "read-out: Activity"}, "M14 [7]": {"system": "M14", "assay": "Growth inhibition of human M14 cells assessed as cell growth at 0.1 uM incubated for 48 hrs by sulforhodamine B assay relative to control", "conditions": "read-out: Activity"}, "MOLT-4": {"system": "MOLT-4", "assay": "Growth inhibition of human MOLT-4 cells assessed as cell growth at 1 uM incubated for 48 hrs by sulforhodamine B assay relative to control", "conditions": "read-out: Activity"}, "PC-3": {"system": "PC-3", "assay": "Growth inhibition of human PC-3 cells assessed as cell growth at 0.01 uM incubated for 48 hrs by sulforhodamine B assay relative to control", "conditions": "read-out: Activity"}, "NCI-H522 [8]": {"system": "NCI-H522", "assay": "Growth inhibition of human NCI-H522 cells assessed as cell growth at 0.1 uM incubated for 48 hrs by sulforhodamine B assay relative to control", "conditions": "read-out: Activity"}, "HCT-15": {"system": "HCT-15", "assay": "Growth inhibition of human HCT-15 cells assessed as cell growth at 0.1 uM incubated for 48 hrs by sulforhodamine B assay relative to control", "conditions": "read-out: Activity"}, "COLO 205": {"system": "COLO 205", "assay": "Growth inhibition of human COLO 205 cells assessed as cell growth at 0.1 uM incubated for 48 hrs by sulforhodamine B assay relative to control", "conditions": "read-out: Activity", "how_it_was_run": "as §2"}, "ACHN [9]": {"system": "ACHN", "assay": "Growth inhibition of human ACHN cells assessed as cell growth at 0.01 uM incubated for 48 hrs by sulforhodamine B assay relative to control", "conditions": "read-out: Activity"}, "SK-OV-3 [10]": {"system": "SK-OV-3", "assay": "Growth inhibition of human SK-OV-3 cells assessed as cell growth at 0.1 uM incubated for 48 hrs by sulforhodamine B assay relative to control", "conditions": "read-out: Activity"}, "OVCAR-5": {"system": "OVCAR-5", "assay": "Growth inhibition of human OVCAR-5 cells assessed as cell growth at 1 uM incubated for 48 hrs by sulforhodamine B assay relative to control", "conditions": "read-out: Activity"}, "UO-31 [11]": {"system": "UO-31", "assay": "Growth inhibition of human UO-31 cells incubated for 48 hrs by sulforhodamine B assay", "how_it_was_run": "as §1"}, "UACC-257": {"system": "UACC-257", "assay": "Growth inhibition of human UACC-257 cells assessed as cell growth at 0.1 uM incubated for 48 hrs by sulforhodamine B assay relative to control", "conditions": "read-out: Activity"}, "UO-31 [12]": {"system": "UO-31", "assay": "Growth inhibition of human UO-31 cells assessed as cell growth at 0.01 uM incubated for 48 hrs by sulforhodamine B assay relative to control", "conditions": "read-out: Activity"}, "TK-10": {"system": "TK-10", "assay": "Growth inhibition of human TK-10 cells incubated for 48 hrs by sulforhodamine B assay", "how_it_was_run": "as §1"}, "SK-MEL-5": {"system": "SK-MEL-5", "assay": "Growth inhibition of human SK-MEL-5 cells assessed as cell growth at 100 uM incubated for 48 hrs by sulforhodamine B assay relative to control", "conditions": "read-out: Activity"}, "[13]": {"conditions": "read-out: LC50 (the source's name)"}}, "data": [{"smiles": "Cc1cccc(NC(=O)c2sc3nc4c(cc3c2N)C(=O)CCC4)c1", "values": [{"measurement": "growth at 100 µM", "setting": "ACHN [1]", "value": -21, "unit": "%"}, {"measurement": "GI50", "setting": "OVCAR-3", "value": 256, "unit": "nM"}, {"measurement": "TGI", "setting": "OVCAR-3", "value": 1660, "unit": "nM"}, {"measurement": "CC50", "setting": "OVCAR-3; [13]", "value": "≥ 100000", "unit": "nM"}, {"measurement": "GI50", "setting": "A498 [2]", "value": 139, "unit": "nM"}, {"measurement": "TGI", "setting": "A498 [2]", "value": 701, "unit": "nM"}, {"measurement": "CC50", "setting": "A498 [2]; [13]", "value": "> 100000", "unit": "nM"}, {"measurement": "growth at 0.1 µM", "setting": "NCI-H226", "value": 94, "unit": "%"}, {"measurement": "growth at 0.1 µM", "setting": "SK-MEL-2", "value": 70, "unit": "%"}, {"measurement": "GI50", "setting": "M14 [3]", "value": 165, "unit": "nM"}, {"measurement": "LC50 (concentration killing 50% of cells)", "setting": "M14 [3]", "value": "> 100000", "unit": "nM"}, {"measurement": "TGI", "setting": "M14 [3]", "value": "≥ 100000", "unit": "nM"}, {"measurement": "GI50", "setting": "RXF 393", "value": 167, "unit": "nM"}, {"measurement": "TGI", "setting": "RXF 393", "value": "≥ 100000", "unit": "nM"}, {"measurement": "CC50", "setting": "RXF 393; [13]", "value": "> 100000", "unit": "nM"}, {"measurement": "growth at 1 µM", "setting": "HCT-116", "value": 28, "unit": "%"}, {"measurement": "growth at 0.1 µM", "setting": "SNB-75", "value": 75, "unit": "%"}, {"measurement": "growth at 0.1 µM", "setting": "HOP-92", "value": 69, "unit": "%"}, {"measurement": "growth at 0.01 µM", "setting": "HT-29", "value": 97, "unit": "%"}, {"measurement": "growth at 1 µM", "setting": "A549", "value": 19, "unit": "%"}, {"measurement": "growth at 100 µM", "setting": "U-251", "value": -43, "unit": "%"}, {"measurement": "growth at 1 µM", "setting": "SF-539", "value": -38, "unit": "%"}, {"measurement": "growth at 0.1 µM", "setting": "SN12C", "value": 87, "unit": "%"}, {"measurement": "growth at 100 µM", "setting": "NCI-H522 [4]", "value": -27, "unit": "%"}, {"measurement": "growth at 0.01 µM", "setting": "RPMI-8226", "value": 99, "unit": "%"}, {"measurement": "growth at 100 µM", "setting": "MCF7", "value": -56, "unit": "%"}, {"measurement": "growth at 100 µM", "setting": "A498 [5]", "value": -53, "unit": "%"}, {"measurement": "GI50", "setting": "SF-268", "value": 1540, "unit": "nM"}, {"measurement": "LC50 (concentration killing 50% of cells)", "setting": "SF-268", "value": "> 100000", "unit": "nM"}, {"measurement": "TGI", "setting": "SF-268", "value": "> 100000", "unit": "nM"}, {"measurement": "growth at 1 µM", "setting": "SK-OV-3 [6]", "value": 7, "unit": "%"}, {"measurement": "growth at 0.1 µM", "setting": "M14 [7]", "value": 60, "unit": "%"}, {"measurement": "growth at 1 µM", "setting": "MOLT-4", "value": 54, "unit": "%"}, {"measurement": "growth at 0.01 µM", "setting": "PC-3", "value": 95, "unit": "%"}, {"measurement": "growth at 0.1 µM", "setting": "NCI-H522 [8]", "value": 51, "unit": "%"}, {"measurement": "growth at 0.1 µM", "setting": "HCT-15", "value": 48, "unit": "%"}, {"measurement": "growth at 0.1 µM", "setting": "COLO 205", "value": 78, "unit": "%"}, {"measurement": "growth at 0.01 µM", "setting": "ACHN [9]", "value": 90, "unit": "%"}, {"measurement": "growth at 0.1 µM", "setting": "SK-OV-3 [10]", "value": 73, "unit": "%"}, {"measurement": "growth at 1 µM", "setting": "OVCAR-5", "value": 44, "unit": "%"}, {"measurement": "TGI", "setting": "UO-31 [11]", "value": "≥ 100000", "unit": "nM"}, {"measurement": "CC50", "setting": "UO-31 [11]; [13]", "value": "> 100000", "unit": "nM"}, {"measurement": "growth at 0.1 µM", "setting": "UACC-257", "value": 58, "unit": "%"}, {"measurement": "growth at 0.01 µM", "setting": "UO-31 [12]", "value": 88, "unit": "%"}, {"measurement": "GI50", "setting": "TK-10", "value": "> 100000", "unit": "nM"}, {"measurement": "TGI", "setting": "TK-10", "value": "≥ 100000", "unit": "nM"}, {"measurement": "CC50", "setting": "TK-10; [13]", "value": "> 100000", "unit": "nM"}, {"measurement": "growth at 100 µM", "setting": "SK-MEL-5", "value": -30, "unit": "%"}]}]}
